Test results published in ChEMBL document CHEMBL5724801, “EUbOPEN Chemogenomics Library - Multiplex” (2024).
Values joined by “and” are separate entries in the source; they are usually repeats but may differ in a detail not shown here. Identical values can stand only once.

Test system: Fibroblast
Assay: Multiplex assay against human fibroblast
Type: toxicity, cell-based
Procedure, shortened: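 Tubulin, mitochondrial-mass and membrane-permeability phenotypes are per cents of healthy-nucleus cells. Cells were gated by CellPathfinder machine learning into Hoechst high-intensity objects or normal cells, normal cells into healthy, pyknosed or fragmented nuclei, and pyknosed cells into mitotic or apoptotic. Before that, live cells stained at seeding with Hoechst33342, BioTracker Green Microtubule Cytoskeleton Dye, MitoTracker Red and Annexin V Alexa Fluor 680 were imaged on a CQ1 microscope at 37°C and 5% CO2 after compound addition.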

[1] = 12 h, 1 µM, compound concentration 1 uM
[2] = 12 h, 10 µM, compound concentration 10 uM
[3] = 24 h, 1 µM, compound concentration 1 uM
[4] = 24 h, 10 µM, compound concentration 10 uM
[5] = 48 h, 1 µM, compound concentration 1 uM
[6] = 48 h, 10 µM, compound concentration 10 uM

CN(C)CCOc1ccc(/C(=C(/CCCO)c2ccccc2)c2ccc(O)cc2)cc1
Population Apoptotic (%) [1]: 9.46% and 11.76% | Population Fragmented Nuclei (%) [1]: 12.72% and 6.58% | Population Healthy Nuclei (%) [1]: 54.82% and 78.51% | Population Hoechst High Intensity Objects (%) [1]: 0% | Population Membrane Permeable-Phenotype (%) [1]: 2.4% and 1.12% | Population Mitochondria Different-Phenotype (%) [1]: 12.8% and 16.2% | Population Mitotic Cells (%) [1]: 90.54% and 88.24% | Population Normal (%) [1]: 100% | Population Pyknosed Nuclei (%) [1]: 32.46% and 14.91% | Population Tubulin-Different-Phenotype (%) [1]: 20.8% and 30.73% | Total Cell Count [1]: 228 | Population Apoptotic (%) [2]: 12.82% and 32.5% | Population Fragmented Nuclei (%) [2]: 12.81% and 6.25% | Population Healthy Nuclei (%) [2]: 54.96% and 65.97% | Population Hoechst High Intensity Objects (%) [2]: 0% | Population Membrane Permeable-Phenotype (%) [2]: 12.03% and 4.21% | Population Mitochondria Different-Phenotype (%) [2]: 33.83% and 24.74% | Population Mitotic Cells (%) [2]: 87.18% and 67.5% | Population Normal (%) [2]: 100% | Population Pyknosed Nuclei (%) [2]: 32.23% and 27.78% | Population Tubulin-Different-Phenotype (%) [2]: 69.92% and 80% | Total Cell Count [2]: 242 and 288 | Population Fragmented Nuclei (%) [3]: 7.69% and 4.15% | Population Healthy Nuclei (%) [3]: 73.68% and 82.16% | Population Hoechst High Intensity Objects (%) [3]: 0% | Population Membrane Permeable-Phenotype (%) [3]: 2.2% and 3.03% | Population Mitochondria Different-Phenotype (%) [3]: 9.34% and 7.58% | Population Mitotic Cells (%) [3]: 93.48% and 78.79% | Population Normal (%) [3]: 100% | Population Pyknosed Nuclei (%) [3]: 18.62% and 13.69% | Population Tubulin-Different-Phenotype (%) [3]: 22.53% and 32.32% | Total Cell Count [3]: 247 and 241 | Population Apoptotic (%) [4]: 20.78% and 46.67% | Population Fragmented Nuclei (%) [4]: 6.59% and 4.58% | Population Healthy Nuclei (%) [4]: 63.57% and 79.58% | Population Hoechst High Intensity Objects (%) [4]: 0% | Population Membrane Permeable-Phenotype (%) [4]: 6.1% and 8.41% | Population Mitochondria Different-Phenotype (%) [4]: 37.8% and 22.57% | Population Mitotic Cells (%) [4]: 79.22% and 53.33% | Population Normal (%) [4]: 100% | Population Pyknosed Nuclei (%) [4]: 29.84% and 15.85% | Population Tubulin-Different-Phenotype (%) [4]: 85.37% and 84.07% | Total Cell Count [4]: 258 and 284 | Population Apoptotic (%) [5]: 53.33% and 35.71% | Population Fragmented Nuclei (%) [5]: 8.78% and 7.97% | Population Healthy Nuclei (%) [5]: 85.5% and 86.45% | Population Hoechst High Intensity Objects (%) [5]: 0% | Population Membrane Permeable-Phenotype (%) [5]: 0% and 4.61% | Population Mitotic Cells (%) [5]: 46.67% and 64.29% | Population Normal (%) [5]: 100% | Population Pyknosed Nuclei (%) [5]: 5.73% and 5.58% | Total Cell Count [5]: 262 and 251 | Population Apoptotic (%) [6]: 35.29% and 73.91% | Population Fragmented Nuclei (%) [6]: 11.83% and 8.67% | Population Healthy Nuclei (%) [6]: 83.6% and 83.67% | Population Hoechst High Intensity Objects (%) [6]: 0% | Population Membrane Permeable-Phenotype (%) [6]: 2.89% and 5.58% | Population Mitochondria Different-Phenotype (%) [6]: 6.75% and 12.75% | Population Mitotic Cells (%) [6]: 64.71% and 26.09% | Population Normal (%) [6]: 100% | Population Pyknosed Nuclei (%) [6]: 4.57% and 7.67% | Population Tubulin-Different-Phenotype (%) [6]: 53.05% and 80.48% | Total Cell Count [6]: 372 and 300

Clc1ccccc1C(c1ccccc1)(c1ccccc1)n1cccn1
Population Apoptotic (%) [1]: 14.29% and 24% | Population Healthy Nuclei (%) [1]: 59.04% and 80.46% | Population Hoechst High Intensity Objects (%) [1]: 0% | Population Membrane Permeable-Phenotype (%) [1]: 4.08% and 0.71% | Population Mitochondria Different-Phenotype (%) [1]: 5.1% and 12.14% | Population Mitotic Cells (%) [1]: 85.71% and 76% | Population Normal (%) [1]: 100% | Population Pyknosed Nuclei (%) [1]: 25.3% and 14.37% | Total Cell Count [1]: 166 and 174 | Population Apoptotic (%) [2]: 9.84% and 23.44% | Population Fragmented Nuclei (%) [2]: 9.09% and 6.46% | Population Healthy Nuclei (%) [2]: 63.18% and 69.2% | Population Hoechst High Intensity Objects (%) [2]: 0% | Population Membrane Permeable-Phenotype (%) [2]: 9.35% and 3.85% | Population Mitochondria Different-Phenotype (%) [2]: 14.39% and 16.48% | Population Mitotic Cells (%) [2]: 90.16% and 76.56% | Population Normal (%) [2]: 100% | Population Pyknosed Nuclei (%) [2]: 27.73% and 24.33% | Population Tubulin-Different-Phenotype (%) [2]: 30.22% and 45.6% | Total Cell Count [2]: 220 and 263 | Population Fragmented Nuclei (%) [3]: 12.05% and 9.29% | Population Healthy Nuclei (%) [3]: 71.08% and 85.25% | Population Hoechst High Intensity Objects (%) [3]: 0% | Population Membrane Permeable-Phenotype (%) [3]: 4.24% and 2.56% | Population Mitochondria Different-Phenotype (%) [3]: 3.39% and 8.97% | Population Mitotic Cells (%) [3]: 96.43% and 60% | Population Normal (%) [3]: 100% | Population Tubulin-Different-Phenotype (%) [3]: 10.17% and 21.15% | Total Cell Count [3]: 166 and 183 | Population Apoptotic (%) [4]: 13.04% and 31.25% | Population Healthy Nuclei (%) [4]: 67.26% and 79.55% | Population Hoechst High Intensity Objects (%) [4]: 0% | Population Membrane Permeable-Phenotype (%) [4]: 9.87% and 0.95% | Population Mitochondria Different-Phenotype (%) [4]: 7.24% and 10.95% | Population Mitotic Cells (%) [4]: 86.96% and 68.75% | Population Normal (%) [4]: 100% | Population Pyknosed Nuclei (%) [4]: 20.35% and 18.18% | Population Tubulin-Different-Phenotype (%) [4]: 45.39% and 44.29% | Total Cell Count [4]: 226 and 264 | Population Apoptotic (%) [5]: 40% and 22.22% | Population Fragmented Nuclei (%) [5]: 11.92% and 7.69% | Population Healthy Nuclei (%) [5]: 82.9% and 87.69% | Population Hoechst High Intensity Objects (%) [5]: 0% | Population Membrane Permeable-Phenotype (%) [5]: 0.62% and 0.58% | Population Mitochondria Different-Phenotype (%) [5]: 11.25% and 3.51% | Population Mitotic Cells (%) [5]: 60% and 77.78% | Population Normal (%) [5]: 100% | Population Pyknosed Nuclei (%) [5]: 5.18% and 4.62% | Total Cell Count [5]: 193 and 195 | Population Apoptotic (%) [6]: 30.77% and 42.86% | Population Fragmented Nuclei (%) [6]: 9.35% and 4.71% | Population Healthy Nuclei (%) [6]: 85.37% and 89.8% | Population Hoechst High Intensity Objects (%) [6]: 0% | Population Membrane Permeable-Phenotype (%) [6]: 1.9% and 3.49% | Population Mitochondria Different-Phenotype (%) [6]: 13.33% and 6.11% | Population Mitotic Cells (%) [6]: 69.23% and 57.14% | Population Normal (%) [6]: 100% | Population Pyknosed Nuclei (%) [6]: 5.28% and 5.49% | Population Tubulin-Different-Phenotype (%) [6]: 14.76% and 36.24% | Total Cell Count [6]: 246 and 255

CN(C)Cc1cccc(NC(=C2C(=O)Nc3cc(C(N)=O)ccc32)c2ccccc2)c1
Population Apoptotic (%) [1]: 0% and 16.22% | Population Fragmented Nuclei (%) [1]: 12% and 11.4% | Population Healthy Nuclei (%) [1]: 66.67% and 69.43% | Population Hoechst High Intensity Objects (%) [1]: 0% | Population Membrane Permeable-Phenotype (%) [1]: 4% and 2.99% | Population Mitochondria Different-Phenotype (%) [1]: 10% and 8.21% | Population Mitotic Cells (%) [1]: 100% and 83.78% | Population Normal (%) [1]: 100% | Population Pyknosed Nuclei (%) [1]: 21.33% and 19.17% | Population Tubulin-Different-Phenotype (%) [1]: 20% and 13.43% | Total Cell Count [1]: 150 and 193 | Population Apoptotic (%) [2]: 29.55% and 27.03% | Population Healthy Nuclei (%) [2]: 68.3% and 82.06% | Population Hoechst High Intensity Objects (%) [2]: 0% | Population Membrane Permeable-Phenotype (%) [2]: 9.39% and 4.65% | Population Mitochondria Different-Phenotype (%) [2]: 16.57% and 13.49% | Population Mitotic Cells (%) [2]: 70.45% and 72.97% | Population Normal (%) [2]: 100% | Population Pyknosed Nuclei (%) [2]: 16.6% and 14.12% | Population Tubulin-Different-Phenotype (%) [2]: 48.62% and 53.95% | Total Cell Count [2]: 265 and 262 | Population Apoptotic (%) [3]: 23.81% and 25% | Population Fragmented Nuclei (%) [3]: 7.65% and 8.11% | Population Healthy Nuclei (%) [3]: 80% and 81.08% | Population Hoechst High Intensity Objects (%) [3]: 0% | Population Membrane Permeable-Phenotype (%) [3]: 4.41% and 2% | Population Mitochondria Different-Phenotype (%) [3]: 5.15% and 6.67% | Population Mitotic Cells (%) [3]: 76.19% and 75% | Population Normal (%) [3]: 100% | Population Pyknosed Nuclei (%) [3]: 12.35% and 10.81% | Population Tubulin-Different-Phenotype (%) [3]: 8.82% and 14.67% | Total Cell Count [3]: 170 and 185 | Population Apoptotic (%) [4]: 16.28% and 31.25% | Population Fragmented Nuclei (%) [4]: 12.59% and 7.12% | Population Healthy Nuclei (%) [4]: 71.94% and 80.9% | Population Hoechst High Intensity Objects (%) [4]: 0% | Population Membrane Permeable-Phenotype (%) [4]: 5.5% and 3.24% | Population Mitochondria Different-Phenotype (%) [4]: 9% and 14.35% | Population Mitotic Cells (%) [4]: 83.72% and 68.75% | Population Normal (%) [4]: 100% | Population Pyknosed Nuclei (%) [4]: 15.47% and 11.99% | Population Tubulin-Different-Phenotype (%) [4]: 48.5% and 61.11% | Total Cell Count [4]: 278 and 267 | Population Apoptotic (%) [5]: 40% and 44.44% | Population Fragmented Nuclei (%) [5]: 11.24% and 9.23% | Population Healthy Nuclei (%) [5]: 83.15% and 76.92% | Population Hoechst High Intensity Objects (%) [5]: 0% | Population Membrane Permeable-Phenotype (%) [5]: 1.35% and 5.33% | Population Mitotic Cells (%) [5]: 60% and 55.56% | Population Normal (%) [5]: 100% | Population Pyknosed Nuclei (%) [5]: 5.62% and 13.85% | Population Tubulin-Different-Phenotype (%) [5]: 8.11% and 15.33% | Total Cell Count [5]: 178 and 195 | Population Apoptotic (%) [6]: 47.37% and 60% | Population Healthy Nuclei (%) [6]: 76.72% and 86.82% | Population Hoechst High Intensity Objects (%) [6]: 0% | Population Membrane Permeable-Phenotype (%) [6]: 5.06% and 5.36% | Population Mitochondria Different-Phenotype (%) [6]: 6.23% and 7.14% | Population Mitotic Cells (%) [6]: 52.63% and 40% | Population Normal (%) [6]: 100% | Population Pyknosed Nuclei (%) [6]: 5.67% and 7.75% | Population Tubulin-Different-Phenotype (%) [6]: 40.86% and 67.41% | Total Cell Count [6]: 335 and 258
